Assay results gathered from unrelated publications.
Protocols differ between the studies behind these lines.
Cell line: NCI-H23
Read-out: cell growth or viability

Compound	test	setting	measurement	result
C[C@]12CC[C@@H]3c4ccc(O)cc4CC[C@H]3[C@@H]1CC[C@@H]2O	ATP luminescence	72 h	EC90	78.5 µM
c1ccc(-c2n(Cc3ccc4ccccc4c3)cc[n+]2Cc2ccc3ccccc3c2)cc1	SRB	–	TGI	2.35 µM
O=C(/C=C/c1ccc2c(=O)n(CCO)cnc2c1)NO	SRB	48 h	IC50	4.2 µM
O=C1NCCc2[nH]c(-c3ccncc3)cc21	–	–	IC50	> 10 µM
COc1ccc(C(=O)/C=C/c2cccc(Br)c2)cc1S(N)(=O)=O	SRB	10 µM	inhibition	166%
S=C([S][Au-][P+](CCCCCC[P+]([Au-][S]C(=S)n1cccn1)(c1ccccc1)c1ccccc1)(c1ccccc1)c1ccccc1)n1cccn1	SRB	–	GI50	4.76 µM
O=C1Nc2ccccc2C1=NNc1nnc2n1N=C(c1ccccc1)CS2	SRB	10 µM	inhibition	31%
COc1ccc(C(=O)/C=C/c2cccc(Cl)c2Cl)cc1S(N)(=O)=O	SRB	48 h	GI50	3.8 µM
O=C(/C=C/c1ccc2c(=O)n(CC3CCCCC3)cnc2c1)NO	SRB	48 h	IC50	2.29 µM
COc1ccc(C(=O)/C=C/c2cccc3ccccc23)cc1S(N)(=O)=O	SRB	10 µM	inhibition	120%
COc1ccc(-c2ccc(-c3ccc(C(=N)N)nc3)s2)cc1	SRB	–	GI50	1.84 µM
c1ccc2cc(Cn3cc[n+](Cc4ccc5ccccc5c4)c3)ccc2c1	SRB	–	TGI	10.1 µM
COc1ccc(C(=O)/C=C/c2cccnc2)cc1S(N)(=O)=O	SRB	10 µM	inhibition	78%
CCCc1n(Cc2ccc3ccccc3n2)cc[n+]1Cc1ccc2ccccc2c1	SRB	–	TGI	10.6 µM
COc1cccc(Oc2ccccc2NC(=O)CNC(=O)c2cccc3ccccc23)c1	SRB	48 h	GI50	0.741 µM
CCc1n(Cc2ccc3ccccc3n2)cc[n+]1Cc1ccc2ccccc2n1	SRB	–	GI50	0.257 µM
COc1ccc(C(=O)/C=C/c2ccc3ccccc3c2)cc1S(N)(=O)=O	SRB	10 µM	inhibition	124%
